Structures can show the parent of a compound that is named as a salt.
Columns and labels:
[1] = Pharmacokinetics in mice, IP; assay type: in vivo; conditions: mouse, blood
[2] = Caco-2 permeability; conditions: human
[3] = system: Wistar rats; assay: 30 days toxicity, rats; assay type: in vivo; conditions: 0.5, 5 and 25 mg/kg PO daily
How it was run: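 Wistar rats were randomised to vehicle, 0.5, 5 or 25 mg/kg, with 10 males and 10 females per group. Read-outs were body weight, plasma biochemistry markers, and macro- and microscopic observations.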

[4] = molecular target: muscarinic M2 receptor (Homo sapiens, UniProt P08172); assay: Target panel binding, muscarinic M2
[5] = molecular target: sigma 1 receptor (Homo sapiens, UniProt Q99720); assay: Target panel binding, sigma 1
[6] = Stability in aqueous solutions; assay type: physicochemical; conditions: 72 h, room temperature
How it was run: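 Test compound was incubated for 72 h at room temperature. Media were distilled water, salt solution at pH 4.0 or pH 7.0, and physiological solution at pH 7.4. Read-out was the fraction of the original concentration remaining.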

[7] = system: male CD1 mice; assay: Maximum tolerated dose, 5-day oral; assay type: in vivo
How it was run: (§1)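 Male CD1 mice received test compound in sterile water orally at 10, 30 or 60 mg/kg once daily for 5 days (n = 8 per group). Body weight and deaths were recorded daily, followed by a 2-week observation phase. MTD was taken as the highest dose causing neither mortality nor body-weight loss.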

[8] = Maximum tolerated dose, 5-day oral; assay type: in vivo, mice; conditions: male, CD1, mouse, in vivo, po
How it was run: as §1

[9] = molecular target: histamine H2 receptor (Homo sapiens, UniProt P25021); assay: Radioligand binding competition, histamine H2
[10] = molecular target: 5-HT5A receptor (Homo sapiens, UniProt P47898); assay: Radioligand binding competition, 5-HT5A
[11] = Stability in human blood plasma; assay type: in vitro ADME; conditions: 30-min incubation, room temperature
[12] = system: male adult SHK mice; assay: 14 days toxicity, mice; assay type: in vivo; conditions: 5 mg/kg PO daily
How it was run: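 Mice randomly assigned to a vehicle group or a 5 mg/kg group.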

[13] = system: laboratory rabbits; assay: 30 days toxicity, rabbits; assay type: in vivo; conditions: 4 mg/kg PO daily
[14] = molecular target: 5-HT7 receptor (Homo sapiens, UniProt P34969); conditions: Table 2; cited from earlier work
[15] = molecular target: hERG channel (Homo sapiens, UniProt Q12809); assay: Target panel binding, hERG channel
[16] = Biodistribution of [3H]AVN-101 in rat organs; assay type: in vivo, Wistar rats; conditions: for concentration in Blood / concentration in Brain / concentration in Heart / concentration in Kidneys / concentration in Liver / concentration in Lungs / concentration in Spleen: [3H] label; for accumulation in brain higher than in blood: 4 h
[17] = molecular target: hKv4.3-hKCh1P2.2 (Ito) (Homo sapiens, UniProt Q9UK17); assay: Cardiac channel inhibition, Ito; assay type: cell-based
[18] = molecular target: imidazoline I2 receptor; assay: Radioligand binding competition, imidazoline I2
[19] = system: Monkeys (Macaca mulatta); assay: Q-T interval, monkeys; assay type: in vivo; conditions: 1 mg/kg IV; not affected
[20] = system: male BALB/c mice; assay: Novel object recognition, scopolamine-induced; assay type: in vivo; conditions: 1.0 mg/kg scopolamine; memantine 10 mg/kg; SB-742457 0.2 or 1.0 mg/kg
How it was run: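 All drugs were dissolved in saline and given IP; control animals received saline vehicle. Each group had at least 8 male BALB/c mice. Read-out was novel object recognition index, reported as mean ± SE.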

[21] = molecular target: Adrenergic α1B (Homo sapiens, UniProt P35368); assay: Radioligand competition, adrenergic α1B; assay type: binding
Sequence of Adrenergic α1B (P35368 whole entry): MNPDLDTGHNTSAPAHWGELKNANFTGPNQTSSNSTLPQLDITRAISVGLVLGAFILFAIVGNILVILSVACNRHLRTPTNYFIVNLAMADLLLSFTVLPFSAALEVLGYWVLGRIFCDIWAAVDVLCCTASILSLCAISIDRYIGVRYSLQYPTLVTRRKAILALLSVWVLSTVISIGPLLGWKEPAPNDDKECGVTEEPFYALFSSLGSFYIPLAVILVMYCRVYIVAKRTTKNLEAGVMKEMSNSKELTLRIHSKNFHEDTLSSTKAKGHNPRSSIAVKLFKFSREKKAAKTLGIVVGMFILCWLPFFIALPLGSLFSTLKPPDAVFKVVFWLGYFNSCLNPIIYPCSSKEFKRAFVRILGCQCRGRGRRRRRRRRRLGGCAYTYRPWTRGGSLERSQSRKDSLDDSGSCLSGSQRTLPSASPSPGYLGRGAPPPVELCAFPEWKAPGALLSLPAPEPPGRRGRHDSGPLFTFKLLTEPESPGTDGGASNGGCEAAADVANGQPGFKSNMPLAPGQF

Sequence of hKv4.3-hKCh1P2.2 (Ito) (Q9UK17 whole entry): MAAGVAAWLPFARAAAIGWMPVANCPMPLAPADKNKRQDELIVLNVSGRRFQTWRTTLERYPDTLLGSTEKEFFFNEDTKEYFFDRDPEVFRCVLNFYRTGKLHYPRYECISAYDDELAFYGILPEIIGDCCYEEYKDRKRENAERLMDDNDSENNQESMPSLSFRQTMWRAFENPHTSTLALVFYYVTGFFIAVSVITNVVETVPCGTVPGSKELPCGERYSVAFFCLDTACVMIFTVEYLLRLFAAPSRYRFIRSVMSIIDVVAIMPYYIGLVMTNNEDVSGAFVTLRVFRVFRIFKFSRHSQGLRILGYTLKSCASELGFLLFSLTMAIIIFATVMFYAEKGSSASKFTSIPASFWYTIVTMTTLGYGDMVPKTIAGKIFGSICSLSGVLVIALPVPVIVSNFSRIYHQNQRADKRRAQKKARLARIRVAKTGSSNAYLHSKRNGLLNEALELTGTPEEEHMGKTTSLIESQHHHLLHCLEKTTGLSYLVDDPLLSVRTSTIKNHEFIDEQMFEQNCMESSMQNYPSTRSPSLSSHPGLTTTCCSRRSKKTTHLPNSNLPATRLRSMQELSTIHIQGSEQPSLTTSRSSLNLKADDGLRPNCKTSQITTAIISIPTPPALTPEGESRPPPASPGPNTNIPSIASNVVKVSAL
Sequence of histamine H2 receptor (P25021 whole entry): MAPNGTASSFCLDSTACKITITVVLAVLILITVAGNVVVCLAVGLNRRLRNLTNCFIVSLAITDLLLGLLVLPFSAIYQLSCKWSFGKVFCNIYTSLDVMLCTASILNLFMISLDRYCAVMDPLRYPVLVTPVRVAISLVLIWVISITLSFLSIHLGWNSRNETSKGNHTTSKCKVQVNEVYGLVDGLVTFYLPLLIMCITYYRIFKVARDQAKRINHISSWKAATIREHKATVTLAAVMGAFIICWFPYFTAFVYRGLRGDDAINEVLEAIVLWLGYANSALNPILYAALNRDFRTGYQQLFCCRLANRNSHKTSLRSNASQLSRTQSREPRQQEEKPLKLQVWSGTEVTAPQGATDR
Sequence of hERG channel (Q12809 whole entry): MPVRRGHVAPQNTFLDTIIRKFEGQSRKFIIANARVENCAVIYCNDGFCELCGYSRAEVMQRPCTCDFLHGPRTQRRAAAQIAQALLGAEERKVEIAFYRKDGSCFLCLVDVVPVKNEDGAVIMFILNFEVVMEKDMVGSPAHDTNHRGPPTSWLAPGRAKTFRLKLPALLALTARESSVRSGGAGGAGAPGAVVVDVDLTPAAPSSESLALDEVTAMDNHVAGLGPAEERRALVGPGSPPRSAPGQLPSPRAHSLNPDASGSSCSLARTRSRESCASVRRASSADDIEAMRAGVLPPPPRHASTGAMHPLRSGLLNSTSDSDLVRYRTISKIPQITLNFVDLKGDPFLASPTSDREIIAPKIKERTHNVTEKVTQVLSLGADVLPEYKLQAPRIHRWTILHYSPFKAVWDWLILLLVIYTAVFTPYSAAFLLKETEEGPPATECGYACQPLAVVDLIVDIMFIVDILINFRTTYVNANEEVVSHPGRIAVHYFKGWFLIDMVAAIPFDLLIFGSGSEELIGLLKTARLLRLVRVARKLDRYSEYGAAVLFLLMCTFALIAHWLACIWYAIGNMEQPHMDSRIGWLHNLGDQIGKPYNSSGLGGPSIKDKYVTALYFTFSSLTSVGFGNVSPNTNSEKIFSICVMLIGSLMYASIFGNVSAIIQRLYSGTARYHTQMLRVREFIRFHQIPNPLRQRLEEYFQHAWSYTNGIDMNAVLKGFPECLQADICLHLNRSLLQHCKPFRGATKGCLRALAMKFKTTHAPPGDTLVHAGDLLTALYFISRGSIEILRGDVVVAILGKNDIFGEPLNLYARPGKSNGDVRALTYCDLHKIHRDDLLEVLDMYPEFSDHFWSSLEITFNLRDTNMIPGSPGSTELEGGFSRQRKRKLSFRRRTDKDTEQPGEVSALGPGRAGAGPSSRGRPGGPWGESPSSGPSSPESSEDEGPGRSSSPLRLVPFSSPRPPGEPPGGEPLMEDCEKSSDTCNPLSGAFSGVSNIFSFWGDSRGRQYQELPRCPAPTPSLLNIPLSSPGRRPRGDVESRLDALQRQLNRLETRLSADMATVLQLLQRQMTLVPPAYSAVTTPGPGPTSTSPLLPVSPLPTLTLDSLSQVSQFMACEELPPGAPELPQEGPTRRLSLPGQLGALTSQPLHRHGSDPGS
Sequence of 5-HT7 receptor (P34969 whole entry): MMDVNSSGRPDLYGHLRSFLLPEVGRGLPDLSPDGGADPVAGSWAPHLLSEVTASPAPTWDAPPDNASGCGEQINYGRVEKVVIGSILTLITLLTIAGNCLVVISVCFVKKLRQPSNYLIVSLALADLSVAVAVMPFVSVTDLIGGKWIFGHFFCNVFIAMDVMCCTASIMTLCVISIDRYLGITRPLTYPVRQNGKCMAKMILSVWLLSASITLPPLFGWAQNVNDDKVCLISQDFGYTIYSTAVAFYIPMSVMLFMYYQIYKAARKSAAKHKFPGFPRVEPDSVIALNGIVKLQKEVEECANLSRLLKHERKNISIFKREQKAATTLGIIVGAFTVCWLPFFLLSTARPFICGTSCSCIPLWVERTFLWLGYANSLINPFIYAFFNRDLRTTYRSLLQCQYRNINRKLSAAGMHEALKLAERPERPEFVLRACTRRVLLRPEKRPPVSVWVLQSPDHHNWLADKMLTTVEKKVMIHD
Sequence of muscarinic M2 receptor (P08172 whole entry): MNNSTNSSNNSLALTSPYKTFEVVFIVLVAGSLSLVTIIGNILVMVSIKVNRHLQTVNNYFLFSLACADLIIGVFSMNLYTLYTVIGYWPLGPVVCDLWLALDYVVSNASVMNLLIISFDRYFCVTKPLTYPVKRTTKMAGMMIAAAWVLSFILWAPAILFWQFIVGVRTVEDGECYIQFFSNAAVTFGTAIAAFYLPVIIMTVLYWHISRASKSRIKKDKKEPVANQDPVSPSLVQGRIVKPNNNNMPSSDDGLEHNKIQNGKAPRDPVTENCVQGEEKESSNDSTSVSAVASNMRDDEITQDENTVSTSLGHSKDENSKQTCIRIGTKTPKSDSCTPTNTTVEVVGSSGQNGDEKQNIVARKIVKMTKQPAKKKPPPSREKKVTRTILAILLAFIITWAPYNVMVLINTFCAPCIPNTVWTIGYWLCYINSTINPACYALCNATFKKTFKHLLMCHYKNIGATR
Sequence of 5-HT5A receptor (P47898 whole entry): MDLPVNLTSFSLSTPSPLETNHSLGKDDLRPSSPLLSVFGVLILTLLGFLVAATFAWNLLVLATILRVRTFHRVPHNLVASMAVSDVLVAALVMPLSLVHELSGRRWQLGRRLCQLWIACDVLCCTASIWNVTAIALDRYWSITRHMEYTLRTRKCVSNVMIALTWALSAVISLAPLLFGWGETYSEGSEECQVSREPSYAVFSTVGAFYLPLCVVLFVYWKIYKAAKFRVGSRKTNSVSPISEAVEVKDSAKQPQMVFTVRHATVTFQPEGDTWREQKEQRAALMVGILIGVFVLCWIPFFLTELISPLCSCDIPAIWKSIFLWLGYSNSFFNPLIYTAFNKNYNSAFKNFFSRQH
Sequence of sigma 1 receptor (Q99720 whole entry, species assumed): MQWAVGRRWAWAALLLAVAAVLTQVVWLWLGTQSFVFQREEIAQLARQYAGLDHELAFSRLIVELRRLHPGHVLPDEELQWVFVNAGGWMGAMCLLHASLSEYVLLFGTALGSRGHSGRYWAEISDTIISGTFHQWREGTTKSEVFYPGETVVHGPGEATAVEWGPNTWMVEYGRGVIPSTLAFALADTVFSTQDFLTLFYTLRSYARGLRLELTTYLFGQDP

## Cc1ccc2c(c1)c1c(n2CCc2ccccc2)CCN(C)C1 [AVN-101, 2,8-dimethyl-5-penethyl-2,3,4,5-tetra-hydro-1h-pyrido[[4,3-B]]indole hydrochloride]
[1]; 0.05 mg/kg
  Cmax: 1.9 ng/mL
  Tmax: 5 min
  half-life: 10.5 min
[1]; 0.05 mg/kg, AUC0 - >t, IP 0.05 mg/kg
  AUC: 0.487 ng·h/mL
[1]; 0.05 mg/kg, AUC0 - >∞, IP 0.05 mg/kg
  AUC: 0.498 ng·h/mL
[1]; 0.2 mg/kg
  Cmax: 5 ng/mL
  Tmax: 15 min
  half-life: 58 min
[1]; 0.2 mg/kg, AUC0 - >t, IP 0.2 mg/kg
  AUC: 5.65 ng·h/mL
[1]; 0.2 mg/kg, AUC0 - >∞, IP 0.2 mg/kg
  AUC: 6.08 ng·h/mL
[1]; 1 mg/kg
  Cmax: 23 ng/mL
  Tmax: 15 min
  half-life: 81 min
[1]; 1 mg/kg, AUC0 - >t, IP 1.0 mg/kg
  AUC: 25.9 ng·h/mL
[1]; 1 mg/kg, AUC0 - >∞, IP 1.0 mg/kg
  AUC: 32 ng·h/mL
[1]; 2 mg/kg
  half-life: 130 min
[1]; 5 mg/kg
  Cmax: 198 ng/mL
  Tmax: 5 min
  concentration at 5 min: ~650 nM
  half-life: 136 min
[1]; 5 mg/kg, AUC0 - >t, IP 5.0 mg/kg
  AUC: 184 ng·h/mL
[1]; 5 mg/kg, AUC0 - >∞, IP 5.0 mg/kg
  AUC: 274 ng·h/mL
[2]
  Papp: 19 ± 1.8 ×10⁻⁶ cm/s
  Papp B→A: 21 ± 2.1 ×10⁻⁶ cm/s
[3]
  signs of toxicity: No signs of toxicity
[4]
  binding: does not bind
[5]
  binding: does not bind
[6]; distilled water
  fraction of original concentration: 97.03%
[6]; physiological solution pH 7.4
  fraction of original concentration: 99.38%
[6]; salt solution pH 4.0
  fraction of original concentration: 98.05%
[6]; salt solution pH 7.0
  fraction of original concentration: 99.95%
[7]; 30 mg/kg PO once daily for 5 days
  mortality: 12.5%
[7]; 60 mg/kg PO once daily for 5 days
  mortality: 50%
[7]; 60 mg/kg, starting from the 4th day
  body weight: statistically significant weight loss
[8]
  MTD at 5 days: 10 to 30 mg/kg
[9]
  Ki: 89 nM
[10]
  Ki: 20.8 nM
[11]
  residual amount of original compound: 68%
[12]
  signs of toxicity: No signs of toxicity
[13]
  body weight, plasma biochemistry markers, macro- and microscopic observations: No changes
  kidney finding, one of 3 males: small infarctions in cortical substance of the kidneys
  ovary finding, one of 3 females: ovary hypo function
[14]
  Ki: 0.153 nM
[15]
  binding: does not bind
[16]; 4 h after IV 5 mg/kg
  concentration in Blood: 360 ± 10 ng/mL
  concentration in Brain: 9440 ± 360 ng/mL
  concentration in Heart: 9240 ± 230 ng/mL
  concentration in Kidneys: 6500 ± 200 ng/mL
  concentration in Liver: 5300 ± 160 ng/mL
  concentration in Lungs: 8960 ± 110 ng/mL
  concentration in Spleen: 5940 ± 150 ng/mL
[16]; 4 h after PO 10 mg/kg
  concentration in Blood: 460 ± 10 ng/mL
  concentration in Brain: 6240 ± 240 ng/mL
  concentration in Heart: 3280 ± 150 ng/mL
  concentration in Kidneys: 4700 ± 220 ng/mL
  concentration in Liver: 3780 ± 130 ng/mL
  concentration in Lungs: 3200 ± 230 ng/mL
  concentration in Spleen: 3740 ± 150 ng/mL
[16]; IV
  accumulation in brain higher than in blood: 26 fold
[16]; PO
  accumulation in brain higher than in blood: 13 fold
[16]; normalized by dose
  IV/PO, normalized, Kidneys: 2.77
  IV/PO, normalized, Spleen: 3.18
[16]; rat, in vivo
  Organ bioavailability, Blood: 63.9%
  Organ bioavailability, Brain: 33.0%
  Organ bioavailability, Heart: 17.7%
  Organ bioavailability, Kidneys: 36.2%
  Organ bioavailability, Liver: 35.6%
  Organ bioavailability, Lungs: 17.9%
  Organ bioavailability, Spleen: 31.5%
[17]
  IC50: 14800 nM
[17]; read-out: % Inhibition at 31.6μM
  inhibition at 31.6 µM: 66%
[18]
  Ki: 179 nM
[19]
  QT interval: 0.22 ± 0.04 s
  heart rate: ca. 175 beats/min
[20]
  effect on deficit in novel object recognition: partially reverse
[21]
  Ki: 9.4 nM

— paper PMC4969713 (Journal of Alzheimer's Disease, 2016)
